These results are taken from ChEMBL document CHEMBL1268907, “Synthesis and evaluation of benzoxazole derivatives as 5-lipoxygenase inhibitors” (Bioorg Med Chem, 2010).

For test [1], the target named is T1, Polyunsaturated fatty acid 5-lipoxygenase (Mus musculus, UniProt P48999).
T1 sequence (P48999 whole entry): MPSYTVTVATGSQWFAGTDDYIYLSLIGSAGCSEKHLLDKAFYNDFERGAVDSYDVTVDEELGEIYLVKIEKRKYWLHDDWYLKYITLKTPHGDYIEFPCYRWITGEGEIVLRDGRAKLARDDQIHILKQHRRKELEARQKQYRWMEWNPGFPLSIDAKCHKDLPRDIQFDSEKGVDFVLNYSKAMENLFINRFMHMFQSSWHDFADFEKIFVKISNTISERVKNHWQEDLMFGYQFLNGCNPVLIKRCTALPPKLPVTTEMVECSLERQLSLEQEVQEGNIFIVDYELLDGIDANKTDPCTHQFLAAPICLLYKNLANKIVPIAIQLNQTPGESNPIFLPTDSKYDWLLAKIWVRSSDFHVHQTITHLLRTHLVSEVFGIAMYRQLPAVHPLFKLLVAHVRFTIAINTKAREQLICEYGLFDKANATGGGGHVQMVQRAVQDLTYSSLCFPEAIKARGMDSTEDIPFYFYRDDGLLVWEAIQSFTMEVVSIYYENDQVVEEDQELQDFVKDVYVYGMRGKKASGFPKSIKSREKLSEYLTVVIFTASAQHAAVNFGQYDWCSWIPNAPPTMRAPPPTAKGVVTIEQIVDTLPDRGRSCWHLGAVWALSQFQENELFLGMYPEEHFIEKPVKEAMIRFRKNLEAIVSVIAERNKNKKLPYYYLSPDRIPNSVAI
The experiment in a line: Inhibition of 5-lipoxygenase in BALB/c mouse BMMC assessed as LTC4 release after 20 mins by enzyme immunoassay. An outline of the steps:
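Bone marrow mast cells from male Balb/c mice, cultured up to 4 weeks in enriched RPMI + 10% FBS + IL-3 (2 ng/mL); >98% purity by toluidine blue staining. Cells at 1×10^6/mL pre-incubated with compound in DMSO (final <0.5%) for 30 min at 37 °C, then stimulated with SCF 100 ng/mL for 20 min. Supernatant LTC4 measured by EIA in triplicate; % reduction calculated.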

Test [2] has as its system Mus musculus. Put plainly: Antiasthamatic activity against ovalbumin-induced airway hyperresponsiveness mouse model assessed as reduction of increase in penh value at 30 mg/kg, po administered 24 hrs after last ovalbumin challenge measured after 24 hrs by plethysmography. The class given is functional, organism-based. Set-up: dose 30 mg/kg. Put shortly: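 OVA/alum-sensitized mice (i.p., days 0 and 11) challenged with 1% OVA aerosol, given 30 mg/kg orally. 24 h after final aerosol, whole-body plethysmography was run: PBS aerosol, then methacholine 12.5, 25 and 50 mg/mL for 3 min each, with 5 min recording per step. Peak Penh at each dose expressed as % of basal PBS Penh.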

For test [3], the system named is Mus musculus. Put plainly: Antiasthamatic activity against ovalbumin-induced airway hyperresponsiveness mouse model assessed as reduction of eosinophils infiltration at 30 mg/kg, po measured 48 hrs after ovalbumin challenge. The class given is functional, organism-based. Set-up: dose 30 mg/kg. Put shortly:
(§1)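 Mice sensitized i.p. with OVA/alum on days 0 and 11 and challenged with 1% OVA aerosol on days 19–21 and 25. Oral dosing at 30 mg/kg. Lungs taken 48 h after last challenge, fixed 24 h in 10% neutral-buffered formalin, paraffin-embedded, cut at 4 µm and H&E stained. Peribronchial/perivascular infiltration scored 0–3 blind by two independent investigators.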

In test [4] the test system is Mus musculus. The experiment in a line: Antiasthamatic activity against ovalbumin-induced airway hyperresponsiveness mouse model assessed as reduction of bronchoalveolar lavage fluid IL-13 level at 30 mg/kg, po measured 48 hrs after ovalbumin challenge. The class given is functional, Lung. An outline of the steps:
(§2)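 OVA sensitization i.p. (20 µg OVA with 2 mg aluminum hydroxide in PBS pH 7.4, days 0 and 11), then airway challenge with 1% OVA aerosol for 20 min on days 19, 20, 21 and 25. Compound given orally at 30 mg/kg. BALF collected 48 h after last challenge by three 0.5 mL ice-cold PBS lavages and centrifuged. IL-4, IL-5 and IL-13 measured by mouse ELISA (detection limit 250 pg/mL). n = 5–6 per group, mean ± SEM.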

The subject of test [5] is Mus musculus. Put plainly: Antiasthamatic activity against ovalbumin-induced airway hyperresponsiveness mouse model assessed as reduction of mononuclear cells infiltration at 30 mg/kg, po measured 48 hrs after ovalbumin challenge. The class given is functional, organism-based. Set-up: dose 30 mg/kg. An outline of the steps:
as §1

The test system of test [6] is Mus musculus. The experiment in a line: Antiasthamatic activity against ovalbumin-induced airway hyperresponsiveness mouse model assessed as reduction of bronchoalveolar lavage fluid IL-5 level at 30 mg/kg, po measured 48 hrs after ovalbumin challenge. Type of test: functional, Lung. Put shortly:
as §2

For test [7], the system named is Mus musculus. The experiment in a line: Antiasthamatic activity against ovalbumin-induced airway hyperresponsiveness mouse model assessed as reduction of bronchoalveolar lavage fluid IL-4 level at 30 mg/kg, po measured 48 hrs after ovalbumin challenge. Type of test: functional, Lung. Put shortly: as §2
Test [8] concerns Mus musculus. Put plainly: Antiasthamatic activity against ovalbumin-induced airway hyperresponsiveness mouse model assessed as reduction of plasma IgE level at 30 mg/kg, po measured 48 hrs after ovalbumin challenge (reference value: 41.82 +/- 10.57 ng/ml). Type of test: functional.

pIC50: −log10 of the molar value. The source made the active and inactive calls. No cut-off for these calls is given here.

Turning to `COc1ccc2oc(Nc3ccc(C(C)C)cc3)nc2c1`, in test [1], the negative logarithm of the IC50 (pIC50) was 5.58.
`CCc1ccc(Nc2nc3cc(Cl)ccc3o2)cc1`: the outcome in the test on Mus musculus [2], with Mus musculus [3] and with Mus musculus [5] was Active. Further, the Activity was 71.91 ng/mL in the test with Mus musculus [4], 110.91 ng/mL with Mus musculus [6], 163.49 ng/mL with Mus musculus [7] and 25.44 ng/mL in the test on Mus musculus [8].
Turning to `CCc1ccc(Nc2nc3cc(C)ccc3o2)cc1`, the result in the test on Mus musculus [2], in the test on Mus musculus [3] and in the test with Mus musculus [5] was Active. The Activity came out at 64.3 ng/mL in the test with Mus musculus [4], 116.92 ng/mL in the test with Mus musculus [6], 198.34 ng/mL with Mus musculus [7] and 19.21 ng/mL in the test on Mus musculus [8]. Besides, the negative logarithm of the IC50 (pIC50) in test [1] is 6.92.
With `CCc1ccccc1Nc1nc2cc(C)ccc2o1`, the pIC50 in test [1] is 5.25.
For the compound `COc1ccc2oc(Nc3ccccc3)nc2c1`, the pIC50 in test [1] was 5.10.
Still for that read-out and setting: next, `COc1ccc2oc(Nc3ccc(SC)cc3)nc2c1`: 5.56.
Same read-out and setting: the same measure for `COc1ccc2oc(Nc3cccc(Br)c3)nc2c1`: 5.69.
On the same count and under the same terms, the same measure for `Clc1ccc2oc(Nc3ccccc3)nc2c1`: 5.35; for `CSc1ccc(Nc2nc3cc(C)ccc3o2)cc1`: 5.14; for `Cc1ccc2oc(Nc3ccccc3)nc2c1`: 5.34.
Take `COc1cccc(Nc2nc3cc(C)ccc3o2)c1`: in test [1], the pIC50 is 5.17.

One may read the pIC50 as −log10 of the IC50, conventionally taken in molar units.
